In ChEMBL document CHEMBL1133040, “Activity-guided isolation of constituents of Cerbera manghas with antiproliferative and antiestrogenic activities” (Bioorg Med Chem Lett, 2000):
Converted amounts (≈) assume the structure as drawn.

How the values were obtained:
Type in all cases: functional, cell-based
Col2 = assay: Inhibition of Col2 human colon cancer cell proliferation
How it was run: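 Col2 human colon cancer cells grown in MEME with 10% NAA, antibiotic-antimycotic and 10% FBS at 37 °C, 5% CO2. Exponentially growing cells seeded onto compounds dissolved in DMSO and grown 3 days at 37 °C. Cells TCA-fixed, stained with 0.4% sulforhodamine B in 1% acetic acid, dye solubilized in 0.1 M Tris, A515 read. % growth computed against day-0 and DMSO-control absorbances.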

Ishikawa [1] = assay: Inhibition of antiestrogenic response in Ishikawa cells
Ishikawa [2] = assay: Inhibition of Ishikawa cell proliferation
Ishikawa [3] = assay: Antiestrogenic effects in Ishikawa cells; settings: Homo sapiens
[4] = Homo sapiens, Ishikawa, read-out: IC50

Row | Compound | IC50 (Col2) [µg/mL] | IC50 (Ishikawa [1]; [4]) [µg/mL] | IC50 (Ishikawa [2]; [4]) [µg/mL] | IC50 (Ishikawa [3]) [µg/mL] | IC50 (Ishikawa [1]; ishikawa) [µg/mL] | IC50 (Ishikawa [2]; ishikawa) [µg/mL]
1 | CO[C@@H]1[C@@H](O)[C@H](C)O[C@@H](OC2CC[C@@]3(C)[C@H](CC[C@@H]4[C@@H]3C3OC3[C@]3(C)[C@H](C5=CC(=O)OC5)CC[C@]43O)C2)[C@@H]1O (stereo in doubt; 2) | ≤ 5 | 0.008 (≈ 0.0146 µM) | 0.02 (≈ 0.0365 µM) | ≤ 5 |  | 
2 | COc1cc(C[C@H]2COC(c3ccc(O)c(OC)c3)[C@@]2(O)CO)ccc1O (stereo partly drawn) | > 10 |  |  | > 10 |  | 
3 | CO[C@@H]1[C@@H](O)[C@H](C)O[C@@H](OC2CC[C@@]3(C)[C@H](CC[C@@H]4[C@@H]3C3OC3[C@]3(C)[C@H](C5=CC(=O)OC5)CC[C@]43O)C2)[C@@H]1O (stereo in doubt; 1) |  |  |  |  | 0.0042 (≈ 0.00765 µM) | 0.015 (≈ 0.0273 µM)
